This is an account of results in ChEMBL document CHEMBL4145530, “Design, synthesis and pharmacological evaluation of N-benzyl-piperidinyl-aryl-acylhydrazone derivatives as donepezil hybrids: Discovery of novel multi-target anti-alzheimer prototype drug candidates” (Eur J Med Chem, 2018).

By inhibition is commonly meant the percentage by which the read-out fell short of the control. The term pIC50 denotes the IC50 on a negative log10 scale, so that one unit is a factor of ten. Read a low pIC50 as a high IC50. What is called pKi is the Ki on a negative log10 scale, so that one unit is a factor of ten. A high value points to a small Ki.

Series [1] deals with Acetylcholinesterase (Electrophorus electricus) (UniProt O42275). Description: (§1) Inhibition of electric eel AChE using acetylthiocholine iodide as substrate preincubated for 10 mins followed by substrate addition by Ellman's method. For orientation: Ellman's reagent forms a yellow product with free thiols.
The target of series [2] is T1, Acetylcholinesterase (Electrophorus electricus, UniProt O42275). Described as §1.
Series [3] deals with Cholinesterase (Equus caballus) (UniProt P81908). Description: (§2) Inhibition of […] preincubated for 10 mins followed by substrate addition by Ellman's method.
The target in series [4] is Cholinesterase (Equus caballus, UniProt P81908). The series is described as §2.
In series [5] the target is T1, Acetylcholinesterase. Briefly: Non-competitive inhibition of electric eel AChE using acetylthiocholine iodide as substrate preincubated for 10 mins followed by substrate addition by Ellman's method. A digest of the protocol: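 Substrate-competition kinetics with E. electricus AChE by Ellman's method: 10 min enzyme–DTNB–compound preincubation in 0.1 M phosphate, pH 7.4, then acetylthiocholine; A412 was read every 12 s for 5 min at rt. Three independent data sets, each in triplicate, were averaged and fitted to a simple noncompetitive model. That model was compared with mixed linear inhibition by AICc probability ratio.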

Series [6] relates to Mus musculus. Briefly: Antinociceptive activity in formalin-induced Swiss mouse model of hyperalgesia assessed as time spent licking the injected paw in early phase at 100 mM/kg, po pretreated for 1 hr followed by formalin injection and measured up to 5 mins (reference value: 74 +/- 7.7 secs). It counts as functional.
Series [7] concerns Mus musculus. Briefly: Anti-inflammatory activity in Swiss mouse assessed as reduction in carrageenan-induced paw edema by measuring paw volume […] po pretreated for 1 hr followed by carrageenan injection and measured after 1 to 5 hrs by plethysmometric method (reference value: 67.73 +/- 4.2 uL). The format is functional. In a few lines: (§3)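 Male Swiss mice (22–28 g) were fasted overnight and dosed orally with vehicle (2% DMSO in sterile saline), compound or indomethacin 1 h before intraplantar carrageenan. Groups (n=10) were matched on basal paw volume. Right hind paw volume was read by plethysmometer at 1, 3 and 5 h and expressed as change from basal.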
(In general: The carrageenan paw model is a standard test of acute inflammation.)

In series [8] the test system is Mus musculus. Briefly: Anti-inflammatory activity in po dosed Swiss mouse assessed as reduction in carrageenan-induced paw edema pretreated for 1 hr followed by carrageenan injection and measured after 1 to 5 hrs by plethysmometric method. The format is functional. Particulars: read-out: ID50 (the source's name). In a few lines:
as §3

For series [9], the target named is T2, Prostaglandin G/H synthase 1 (Ovis aries) (UniProt P05979).
T2 sequence (whole entry): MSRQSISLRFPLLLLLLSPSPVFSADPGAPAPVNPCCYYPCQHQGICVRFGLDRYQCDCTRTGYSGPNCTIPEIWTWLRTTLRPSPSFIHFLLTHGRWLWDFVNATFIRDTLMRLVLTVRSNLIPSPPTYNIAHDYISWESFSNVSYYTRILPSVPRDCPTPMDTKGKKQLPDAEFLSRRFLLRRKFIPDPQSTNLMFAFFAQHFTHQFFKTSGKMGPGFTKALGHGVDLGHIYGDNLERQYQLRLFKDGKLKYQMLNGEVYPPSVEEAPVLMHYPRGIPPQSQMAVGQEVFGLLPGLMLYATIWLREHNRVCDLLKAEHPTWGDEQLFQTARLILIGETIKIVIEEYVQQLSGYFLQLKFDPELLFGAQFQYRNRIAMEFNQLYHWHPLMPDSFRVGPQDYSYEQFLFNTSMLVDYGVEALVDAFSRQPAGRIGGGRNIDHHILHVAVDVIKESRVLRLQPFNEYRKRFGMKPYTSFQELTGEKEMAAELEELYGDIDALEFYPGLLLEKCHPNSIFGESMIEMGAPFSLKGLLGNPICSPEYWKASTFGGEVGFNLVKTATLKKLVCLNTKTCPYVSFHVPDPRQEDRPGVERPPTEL
Briefly: Inhibition of ovine COX1 at 10 uM using arachidonic acid as substrate preincubated for 120 mins followed by substrate addition measured for 5 secs by chemiluminescence assay relative to control. In a few lines: (§4)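 COX-1 or COX-2 with heme was preincubated 120 min with compound (10 µM) in assay buffer. Arachidonic acid and a chemiluminescent substrate were then added at room temperature and peroxidative activity was read for 5 s; ibuprofen was the reference. Selectivity index was taken as the ratio of maximum COX-2 inhibition to COX-1 inhibition. Two independent experiments.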

Series [10] is described as follows: Selectivity ratio of compound effect for inhibition of human COX2 to compound effect for inhibition of ovine COX1. A digest of the protocol: as §4
Series [11] relates to HepG2. Briefly: cells. It counts as ADME, cell-based. Particulars: Homo sapiens, HepG2, 6 h.
Series [12] relates to SH-SY5Y. Description: cells. The format is ADME, cell-based. To be noted: Homo sapiens, 24 h.
Series [13] is described as follows: Cytotoxicity against human HepG2 cells assessed as cell viability at 20 to 40 uM after 6 hrs by trypan blue exclusion assay relative to control. It counts as cell-based. To be noted: read-out: Activity.
Series [14] has as its system HepG2. Briefly: Genotoxicity in human HepG2 cells assessed as induction of DNA damage by measuring comet tail moment at 20 to 40 uM by alkaline comet assay. It counts as toxicity, cell-based. Particulars: hepg2, 40 µM. In a few lines:
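HepG2 cells were exposed 6 h to 20 or 40 µM, then trypsinised; viability was checked by trypan blue. Cells were embedded in low-melting agarose and lysed at 4 °C, pH 10, for 24 h. DNA was unwound 20 min in pH 13 buffer, then electrophoresed 25 V/300 mA for 25 min, neutralised and stained with SYBR Green. Tail moment was scored on 50 nuclei per slide in triplicate slides; 3 independent experiments. Doxorubicin and UV light served as positive controls.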

Series [15] has as its system Mus musculus. Description: Proinflammatory activity in C57Bl/6 mouse model of amyloid beta (1 to 42) oligomer-induced neuroinflammation assessed as induction of microgliosis in CA1 region of contralateral hippocampus at 100 mg/kg, ip pretreated for 1.5 hrs followed by amyloid beta (1 to 42) oligomer addition and measured after 7 days by Iba-1 staining based assay. The format is organism-based. Particulars: in vivo, 168 h. In a few lines:
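Male C57Bl/6 mice (25–30 g) got 100 mg/kg i.p. or vehicle 1.5 h before a unilateral right-hippocampal injection of Aβ1-42 oligomers (400 pmol/0.5 µL) or PBS. The oligomers were made by diluting the DMSO stock into PBS at 40 µM and holding at 4 °C for 48 h. After 7 days, brain sections were stained for Iba-1 (antigen retrieval, fluorescent secondary) and five CA1 images per hippocampus were taken; pixel density was read, n=10.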

Series [16] concerns Mus musculus. Briefly: Anti-inflammatory activity in C57Bl/6 mouse model of amyloid beta (1 to 42) oligomer-induced neuroinflammation assessed as inhibition of neurodegeneration in CA1 region of ipsilateral hippocampus at 100 mg/kg, ip pretreated for 1.5 hrs followed by amyloid beta (1 to 42) oligomer addition and measured after 7 days by Fluoro-Jade C staining based fluorescence microscopic assay. The format is functional, organism-based. In a few lines:
(§5)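 C57Bl/6 male mice were dosed i.p. at 100 mg/kg 1.5 h before stereotactic right intrahippocampal Aβ1-42 oligomer injection (400 pmol/0.5 µL), with PBS as control. After 7 days, hippocampal sections were stained with Fluoro-Jade C (0.0001%) after NaOH/ethanol and permanganate steps. Five CA1 images per hippocampus were imaged under fluorescence and pixel intensity quantified, n=10.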

For series [17], the system named is Mus musculus. Briefly: Toxicity in C57Bl/6 mouse model of amyloid beta (1 to 42) oligomer-induced neuroinflammation assessed as induction of neurodegeneration in CA1 region of contralateral hippocampus at 100 mg/kg, ip pretreated for 1.5 hrs followed by amyloid beta (1 to 42) oligomer addition and measured after 7 days by Fluoro-Jade C staining based fluorescence microscopic assay. It counts as organism-based. To be noted: in vivo, 168 h. In a few lines:
as §5

Molecules are shown by their SMILES. pIC50, pKi: −log10 of the molar value. The source made the active and inactive calls. The rule behind the calls is not given here.

T1 sequence (O42275 whole entry): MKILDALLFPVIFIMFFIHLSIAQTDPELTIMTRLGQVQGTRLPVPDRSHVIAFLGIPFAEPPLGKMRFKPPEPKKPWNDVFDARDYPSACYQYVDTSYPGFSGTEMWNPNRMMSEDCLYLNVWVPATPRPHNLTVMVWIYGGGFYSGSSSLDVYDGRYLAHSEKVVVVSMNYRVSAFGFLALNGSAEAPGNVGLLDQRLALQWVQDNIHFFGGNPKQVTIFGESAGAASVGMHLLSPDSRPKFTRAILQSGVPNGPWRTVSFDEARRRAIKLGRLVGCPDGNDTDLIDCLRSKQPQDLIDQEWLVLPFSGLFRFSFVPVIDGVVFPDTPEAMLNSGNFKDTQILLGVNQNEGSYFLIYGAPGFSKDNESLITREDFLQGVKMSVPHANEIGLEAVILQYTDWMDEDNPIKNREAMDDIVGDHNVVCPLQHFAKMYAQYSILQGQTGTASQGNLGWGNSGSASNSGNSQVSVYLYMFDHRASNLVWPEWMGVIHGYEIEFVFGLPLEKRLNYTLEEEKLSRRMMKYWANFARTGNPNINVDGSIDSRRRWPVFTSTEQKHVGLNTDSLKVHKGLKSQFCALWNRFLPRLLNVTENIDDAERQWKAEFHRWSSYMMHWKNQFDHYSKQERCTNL
Acetylcholinesterase (Electrophorus electricus), sequence (O42275 24-633 limits assumed): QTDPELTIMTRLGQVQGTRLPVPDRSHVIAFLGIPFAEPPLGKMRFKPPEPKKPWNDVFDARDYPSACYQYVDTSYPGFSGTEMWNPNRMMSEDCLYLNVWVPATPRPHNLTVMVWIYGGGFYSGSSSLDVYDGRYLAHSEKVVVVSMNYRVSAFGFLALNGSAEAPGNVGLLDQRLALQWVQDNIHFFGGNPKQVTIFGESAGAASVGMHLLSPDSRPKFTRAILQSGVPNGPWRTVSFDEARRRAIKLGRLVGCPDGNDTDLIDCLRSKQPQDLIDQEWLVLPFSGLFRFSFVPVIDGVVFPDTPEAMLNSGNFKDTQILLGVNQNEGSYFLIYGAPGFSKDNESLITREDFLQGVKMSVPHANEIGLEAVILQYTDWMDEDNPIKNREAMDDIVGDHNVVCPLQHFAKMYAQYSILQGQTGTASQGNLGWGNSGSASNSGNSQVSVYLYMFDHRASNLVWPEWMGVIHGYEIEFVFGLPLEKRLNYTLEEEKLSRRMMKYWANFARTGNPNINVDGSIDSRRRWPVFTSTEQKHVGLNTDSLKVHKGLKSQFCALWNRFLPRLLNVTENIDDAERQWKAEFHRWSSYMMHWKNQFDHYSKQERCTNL
Cholinesterase, sequence (P81908 whole entry): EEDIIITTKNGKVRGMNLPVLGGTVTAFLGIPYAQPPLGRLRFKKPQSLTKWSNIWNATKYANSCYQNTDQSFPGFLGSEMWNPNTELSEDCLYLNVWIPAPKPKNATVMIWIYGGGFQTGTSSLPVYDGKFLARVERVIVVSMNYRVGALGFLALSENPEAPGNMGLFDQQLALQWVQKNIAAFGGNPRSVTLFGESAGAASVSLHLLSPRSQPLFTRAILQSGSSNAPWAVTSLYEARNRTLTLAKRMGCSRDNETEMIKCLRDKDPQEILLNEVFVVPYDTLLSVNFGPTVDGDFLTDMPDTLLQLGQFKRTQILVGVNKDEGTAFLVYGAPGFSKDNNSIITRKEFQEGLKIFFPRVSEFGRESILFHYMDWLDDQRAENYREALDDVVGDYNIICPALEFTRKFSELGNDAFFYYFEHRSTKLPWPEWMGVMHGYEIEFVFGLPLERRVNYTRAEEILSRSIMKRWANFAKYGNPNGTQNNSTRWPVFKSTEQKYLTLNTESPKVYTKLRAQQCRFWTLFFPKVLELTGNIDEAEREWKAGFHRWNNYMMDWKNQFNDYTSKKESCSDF
Cholinesterase (Equus caballus), sequence (P81908 whole entry): as above

For the compound `O=C(N/N=C/c1ccc(Cl)cc1)c1ccc(CN2CCCC(O)C2)cc1` (centres undefined), the inhibition entry was “Dose-dependent effect” in series [1], “Dose-dependent effect” in series [3] and 51% in [9]. In addition, the pIC50 in series [2] was 4.60; in [4] it was 4.32; in series [11], less than 4.10; in series [12], less than 4.10. For the same compound, the pKi in series [5] is 5.11. In addition, the Time in series [6] turned out to be 14 s. Besides, the Activity is 17.14 µL in series [7], “Non-Toxic” in series [14], “Non-Toxic” in [15] and “Non-Toxic” in series [17]. Moreover, in series [8], the ED50 came to 8.76 µmol/kg. Further, the Selectivity ratio in series [10] was 1.27. In addition, the viability at 6 h, 40 µM in [13] is greater than 90%. Besides, in series [16], the inhibition entry is “Active”.

For the compound `O=C(N/N=C/c1ccc(F)cc1)c1ccc(CN2CCCC(O)C2)cc1` (centres undefined), the inhibition entry in series [1] is “Dose-dependent effect”; in series [3] it was “Dose-dependent effect”; in series [9] it was 64%. Also, the pIC50 in series [2] is 5.06; in series [4] it was 4.41; in series [11], less than 4.10; in series [12], less than 4.10. Besides, the pKi in series [5] is 4.87. Moreover, the Time in [6] amounted to 18.86 s. Also, the Activity in [7] was 20 µL; in [14], “Non-Toxic”; in series [15] it was “Non-Toxic”; in series [17] it was “Toxic”. Moreover, in [8], the ED50 was determined as 4.66 µmol/kg. In addition, the Selectivity ratio in [10] was determined as 0.83. Also, the viability at 6 h, 40 µM in series [13] was greater than 90%. For the same compound, the inhibition entry in series [16] was “inactive”.
